Most compounds without a hit are left out; they make up all but 6.4% or so of the library.
H69AR growth 86K – blocks growth of human H69AR lung tumor cells; H69AR lung tumor viability, ATP luminescence, 72 h; active compounds read low; viability, % at 10 µM; 85,000 compounds, 6% hits;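 active means viability at or below 40%; inactive means viability above 40%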;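 further: multidrug resistant small cell line overexpressing MRP-1 efflux transporter; 100% = mean luminescence of untreated control wells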
Ecoli WT expand – growth inhibitors of E. coli BW25113 wild type; OD600 absorbance; growth inhibition, % at 100 µM; 98,000 compounds, 0.15% hits; AID 710;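 active means growth inhibition above about 50% at one test dose, limit read from the data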;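 further: growth measured after 20 h incubation at 37 °C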
Ecoli tolC – growth inhibitors of E. coli BW25113 tolC mutant | OD615 | growth inhibition, % at 10 µM (by protocol) | 65,000 compounds, 2.2% hits | AID 573;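 active means growth inhibition at or above a cutoff equal to the mean over every tested compound plus 3 SD, cut at about 60% in these data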;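 further: growth measured after 20 h incubation at 37 °C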
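Material: E. coli BW25113 ΔtolC::kan, tolC deletion mutant strain. Measure: percent growth inhibition. Schedule: 37 °C, 20 h exposure. Doses: single-point testing at 10 µM. Signal: A615 absorbance measurement. Buffer or medium: kanamycin-containing LB broth (50 µg/mL).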
Jurkat viability – cytotoxicity toward Jurkat cells; Jurkat E6.1 viability, ATP luminescence, 48 h; inhibition, % at 4 µM; 56,000 compounds, 1.2% hits;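 active means inhibition above the mean inhibition of all tested compounds plus 3 SD, cut at about 28% in these data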
Lung fibro prol – blocks proliferation of human lung fibroblasts; LL 47 human lung fibroblast viability, ATP luminescence; active compounds read low; viability, % at 10 µM; 85,000 compounds, 1.1% hits; AID 719;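 active means viability at or below 50% in the single dose screen; inactive means viability above 50%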;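 further: compound exposure lasted 72 h before the ATP readout; 100% = median luminescence of untreated cell-only wells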
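Assay system: human lung fibroblast line LL 47, low passage. Input: 1,150 fibroblasts seeded per well. Times: overnight cell rest, 72 h compound treatment at 37 °C. Evaluation: % viability of median cell-only signal. Technique: luminescent ATP detection, CellTiter-Glo. Control set: cell-only wells, no compound.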
HUVEC inhibit – human endothelial cell proliferation inhibition; HUVEC proliferation, CellTiter-Glo luminescence, 72 h; active compounds read low; viability, % at 10 µM (by protocol); 86,000 compounds, 1.1% hits; AID 648;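 active means viability at or below 30%; inactive means viability above 30%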;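 further: 100% = median luminescence of DMSO-only cell control wells on each plate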
* marks the source's active call; other numbers are inactive results; x = no result shown.

SMILES	H69AR growth 86K	Ecoli WT expand	Ecoli tolC	Jurkat viability	Lung fibro prol	HUVEC inhibit
CCCCCCCOC(=O)C1=C(C)Nc2ncnn2C1c1cccs1 (configuration not stated)	82	0	x	x	77	63
COc1ccc(CCC(=O)Nc2ccc(-c3noc(-c4ccc(OC)c(OC)c4)n3)cc2)cc1	78	1	-15	4	98	94
O=C(Nc1ccc(-c2nc3ccccc3o2)cc1)c1cc(-n2cnnc2)ccc1Cl	74	x	x	x	109	72
CC1=C(C#N)c2nc(N)c(C#N)c(C)c2/C1=C\c1ccc(C)cc1	91	-5	x	x	3.3*	4.3*
Cc1nn(Cc2ccccc2Cl)c(C)c1C(=O)Nc1nnc(C2CC2)s1	88	8	24	47*	78	69
CCn1c(Cn2nnc(-c3ccccc3)n2)nnc1SCC(=O)N1CCOCC1	96	5	2	3	93	97
Cc1cccnc1Nc1nc(-c2ccc(O)c(O)c2)cs1	28*	23	x	x	84	58
O=C1/C(=N/n2cnnc2)c2ccccc2N1Cc1ccccc1	17*	18	-24	-4	92	70
CCCn1c(NC(=O)c2ccc(Br)cc2)nc2ccccc21	32*	-11	x	x	66	74
C#CCSc1nccc(-c2nn(-c3ccc(C)cc3)ccc2=O)n1	17*	-5	x	x	83	64
Cc1cc2cc(CN(CC3CCCO3)C(=O)c3cnccn3)c(=O)[nH]c2cc1C (configuration not stated)	94	1	12	-3	95	95
Cc1ccc(N(C)C(=O)N2CCN(S(=O)(=O)c3ccc4ccccc4c3)CC2)cc1	x	-13	x	x	x	x
CCC(C)(C)n1nnnc1CN1CCC(c2nc3ccc(C)cc3[nH]2)CC1	12*	5	4	-3	84	63
Nc1nnc(SCc2ccc(F)cc2)n1-c1ccccc1	89	x	x	x	102	94
CC1CCN(c2nc3c(c(=O)[nH]c(=O)n3C)n2Cc2ccccc2Cl)CC1	67	-9	10	-6	88	79
O=C(CCCCn1c(=O)c2ccccc2n(Cc2ccc(F)cc2Cl)c1=O)NCc1ccco1	24*	-3	24	x	88	64
N#C/C(=C/c1ccc(N2CCCCC2)o1)c1cccc(F)c1	41	-9	x	x	82	85
Cc1cc(C)c(S(=O)(=O)N2CCC(C(=O)NCc3ccco3)CC2)c(C)c1	102	3	x	x	105	101
CCc1ccccc1NC(=O)C(CC)Sc1nc2cc3c(cc2c(=O)n1Cc1ccco1)OCO3 (configuration not stated)	6.3*	-4	-1	x	85	46
CN(C)CCNc1ncnc2c1cnn2-c1ccc(Cl)cc1	76	8	-3	-2	76	57
Cc1ccc(-c2csc(N(CC3CCCO3)C(=O)c3ccco3)n2)cc1 (configuration not stated)	53	x	67*	4	93	105
COc1ccc(NC(=O)COC(=O)c2c3c(nc4ccccc24)CCCC3)cc1Cl	x	-16	x	x	x	x
CCCCc1nnc(NC(=O)CSc2nc(=O)cc(N)n2-c2cccc(C)c2)s1	107	1	x	x	103	83
CCOC(=O)C1CCN(CC(O)COc2ccc(C(C)(C)CC)cc2)CC1 (configuration not stated)	26*	21	36	x	97	87
CCCOc1ccc2nc(NC(=O)OC)[nH]c2c1	31*	x	-2	x	49*	33
SMILES	H69AR growth 86K	Ecoli WT expand	Ecoli tolC	Jurkat viability	Lung fibro prol	HUVEC inhibit
Cc1ccc[n+](C(C)C(=O)Nc2ccc(C)c([N+](=O)[O-])c2)c1 (configuration not stated)	x	-13	x	x	x	x
Cc1ccc(NC(=O)C2CCN(S(C)(=O)=O)CC2)cc1	104	3	x	x	89	104
CN1CCN(S(=O)(=O)c2ccc(Cc3ccc(S(=O)(=O)N4CCN(C)CC4)cc3)cc2)CC1	84	8	0	3	94	95
O=C(Nc1ccc(O)cc1)c1cc2n(n1)C(C(F)(F)F)CC(c1ccco1)N2 (configuration not stated)	x	-3	10	17	90	71
Cc1nc(C(=O)N(C)C)nn1-c1cc(Cl)ccc1Cl	x	-4	x	x	x	x
COc1ccc(C2c3ccc4ccccc4c3Oc3ncn(CCN4CCOCC4)c(=N)c32)cc1 (configuration not stated)	1.9*	7	x	x	3.2*	2.1*
CC(C)CC(=O)Nc1cc(NC(=O)CC(C)C)cc(C(=O)NC(C)(C)C)c1	94	-11	x	x	98	93
CCCc1cc(=O)n2[nH]c(C)c(-c3ccccc3)c2n1	55	-4	21	2	103	76
CCOC(=O)c1nnn(-c2nonc2N)c1COc1ccccc1	71	7	50	-1	94	85
COc1nnnc2c1sc1nc(N3CCOCC3)c3c(c12)CC(C)(C)OC3	84	x	7	x	93	98
c1ccc(CNc2ccc3c(c2)ncn3C2CCCCC2)nc1	81	14	23	-3	89	95
Cc1cc(Cl)c(S(=O)(=O)N2CCN(c3cccc(C)c3C)CC2)cc1OCC(N)=O	38*	-1	x	x	90	88
COc1ccccc1N1CCN(CC(O)COc2ccc3c(c2)CCC3)CC1 (configuration not stated)	74	7	x	x	87	74
CC(C)(C)C1CCc2c(sc(NC(=O)c3ccco3)c2C(N)=O)C1 (configuration not stated)	39*	x	x	x	59	75
COc1ccc(Cn2c(CCC(=O)Nc3ccc(C)c(C)c3)nc3cccnc32)cc1	37*	-8	x	x	105	84
COc1cc(C2C3CN(C)CC=C3C(C#N)=C(N)C2(C#N)C#N)ccc1OC(C)C (configuration not stated)	35*	4	0	x	84	87
COc1ccc(C(=O)N2CCCC(c3nc(-c4cc(OC)c(OC)c(OC)c4)no3)C2)cc1 (configuration not stated)	35*	2	-5	-4	93	79
CC(=O)Nc1cccc(NC(=O)c2cc3ccccc3o2)c1	92	5	15	5	87	83
c1ccc(CNc2ncnc3c2cnn3Cc2ccccc2)cc1	26*	x	x	x	54	56
N#Cc1cc2c(nc1SCC(=O)Nc1nccs1)CCCCC2	69	-5	-10	5	95	84
COC(=O)c1sc2nc(-c3ccccc3)nc(N3CCN(C)CC3)c2c1C	71	15	3	1	80	46
COc1cccc(C2=NOC(C(=O)Nc3cc(C)nn3-c3ccccc3)C2)c1OC (configuration not stated)	32*	2	9	12	90	75
Cc1ccc(C)c(Cn2c(=O)n(CCCC(=O)NCc3ccco3)c(=O)c3ccccc32)c1	36*	x	-18	-7	83	86
CSc1nc(N2CCOCC2)c2c3c(sc2n1)CCCC3	84	-2	96*	2	91	83

Source: PubChem BioAssay
